Experiments:
Type in all cases: functional
Tobacco mosaic virus [1] = experiment: Antiviral activity against Tobacco mosaic virus (TMV) in tobacco leaf juice at 500 ug/ml after 72 hr by half-leaf method
Outline: (§1)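 Detached leaf (half-leaf) assay in Nicotiana tabacum var. Xanthi nc, 5−6 growth stage. Whole leaf inoculated with TMV (5.88 × 10−2 μg/mL) by juice-leaf rubbing, then cut in half along the main vein. One half soaked 20 min in compound solution, the other in double-distilled water. Halves cultured 72 h at 25 °C. At least three replicates. Inhibition % = (control − treated mean local lesions)/control × 100.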

Tobacco mosaic virus [2] = experiment: Antiviral activity against Tobacco mosaic virus (TMV) in tobacco plant leaf assessed as curative effect at 100 ug/ml after 3 to 4 days
Outline: (§2)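 Whole plants of N. tabacum var. Xanthi nc at the same leaf age. Whole leaves dip-inoculated with TMV (6.0 × 10−3 mg/mL), then washed with water and dried. Compound smeared on the left half-leaf, solvent on the right as control. Local lesions counted 3−4 days after inoculation, three replicates. Inhibition % calculated from mean lesion numbers versus control.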

Tobacco mosaic virus [3] = experiment: Antiviral activity against Tobacco mosaic virus (TMV) in tobacco plant leaf assessed as inactivation effect at 500 ug/ml after 3 to 4 days
Outline: (§3)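 TMV mixed with an equal volume of compound solution for 30 min. The mixture was inoculated on the left half of N. tabacum var. Xanthi nc leaves, and virus mixed with solvent on the right half as control. Local lesions recorded 3−4 days after inoculation, three replicates. Inhibition % calculated from mean lesion numbers versus control.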

Tobacco mosaic virus [4] = experiment: Antiviral activity against Tobacco mosaic virus (TMV) in tobacco plant leaf assessed as protection effect at 500 ug/ml after 3 to 4 days
Outline: (§4)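 Compound smeared on the left half of growing N. tabacum var. Xanthi nc leaves of the same age, solvent on the right half as control. Leaves inoculated with TMV 12 h later. Local lesions counted 3−4 days after inoculation, three replicates. Inhibition % = (control − treated mean lesions)/control × 100.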

Tobacco mosaic virus [5] = experiment: Antiviral activity against Tobacco mosaic virus (TMV) in tobacco leaf juice at 100 ug/ml after 72 hr by half-leaf method; outline: as §1
Tobacco mosaic virus [6] = experiment: Antiviral activity against Tobacco mosaic virus (TMV) in tobacco plant leaf assessed as protection effect at 100 ug/ml after 3 to 4 days; outline: as §4
Tobacco mosaic virus [7] = experiment: Antiviral activity against Tobacco mosaic virus (TMV) in tobacco plant leaf assessed as curative effect at 500 ug/ml after 3 to 4 days; outline: as §2
Tobacco mosaic virus [8] = experiment: Antiviral activity against Tobacco mosaic virus (TMV) in tobacco plant leaf assessed as inactivation effect at 100 ug/ml after 3 to 4 days; outline: as §3

## COc1cc2c3c(c4ccc(O)cc4c2cc1OC)CN1CCC[C@H]1C3
Tobacco mosaic virus [1]
  inhibition at 500 µg/mL: 52.2%
Tobacco mosaic virus [2]
  inhibition at 100 µg/mL: 23.2%
Tobacco mosaic virus [3]
  inhibition at 500 µg/mL: 46.2%
Tobacco mosaic virus [4]
  inhibition at 500 µg/mL: 43.2%
Tobacco mosaic virus [5]
  inhibition at 100 µg/mL: 21.3%
Tobacco mosaic virus [6]
  inhibition at 100 µg/mL: 19.5%
Tobacco mosaic virus [7]
  inhibition at 500 µg/mL: 49.6%
Tobacco mosaic virus [8]
  inhibition at 100 µg/mL: 17.8%

## COc1cc2c3c(c4ccc(OCCO)cc4c2cc1OC)CN1CCC[C@@H]1C3
Tobacco mosaic virus [1]
  inhibition at 500 µg/mL: 78.2%
Tobacco mosaic virus [2]
  inhibition at 100 µg/mL: 42.8%
Tobacco mosaic virus [3]
  inhibition at 500 µg/mL: 70.4%
Tobacco mosaic virus [4]
  inhibition at 500 µg/mL: 71.6%
Tobacco mosaic virus [5]
  inhibition at 100 µg/mL: 47.5%
Tobacco mosaic virus [6]
  inhibition at 100 µg/mL: 39.5%
Tobacco mosaic virus [7]
  inhibition at 500 µg/mL: 74.2%
Tobacco mosaic virus [8]
  inhibition at 100 µg/mL: 40.9%

## COc1cc2c3c(c4ccc(OCCO)cc4c2cc1OC)CN1CCC[C@H]1C3
Tobacco mosaic virus [1]
  inhibition at 500 µg/mL: 43.9%
Tobacco mosaic virus [2]
  inhibition at 100 µg/mL: 18.6%
Tobacco mosaic virus [3]
  inhibition at 500 µg/mL: 40.5%
Tobacco mosaic virus [4]
  inhibition at 500 µg/mL: 42.3%
Tobacco mosaic virus [5]
  inhibition at 100 µg/mL: 10%
Tobacco mosaic virus [6]
  inhibition at 100 µg/mL: 10.5%
Tobacco mosaic virus [7]
  inhibition at 500 µg/mL: 44%
Tobacco mosaic virus [8]
  inhibition at 100 µg/mL: 12%

## COc1cc2c3c(c4ccc(OC(C)=O)cc4c2cc1OC)CN1CCC[C@H]1C3
Tobacco mosaic virus [1]
  inhibition at 500 µg/mL: 68.7%
Tobacco mosaic virus [2]
  inhibition at 100 µg/mL: 22.4%
Tobacco mosaic virus [3]
  inhibition at 500 µg/mL: 58.5%
Tobacco mosaic virus [4]
  inhibition at 500 µg/mL: 54.2%
Tobacco mosaic virus [5]
  inhibition at 100 µg/mL: 30.6%
Tobacco mosaic virus [6]
  inhibition at 100 µg/mL: 16.2%
Tobacco mosaic virus [7]
  inhibition at 500 µg/mL: 59.4%
Tobacco mosaic virus [8]
  inhibition at 100 µg/mL: 19.3%

## CCOc1ccc2c3c(c4cc(OC)c(OC)cc4c2c1)C[C@H]1CCCN1C3
Tobacco mosaic virus [1]
  inhibition at 500 µg/mL: 50%
Tobacco mosaic virus [2]
  inhibition at 100 µg/mL: 27.2%
Tobacco mosaic virus [3]
  inhibition at 500 µg/mL: 43.7%
Tobacco mosaic virus [4]
  inhibition at 500 µg/mL: 40.2%
Tobacco mosaic virus [5]
  inhibition at 100 µg/mL: 32.5%
Tobacco mosaic virus [6]
  inhibition at 100 µg/mL: 10.4%
Tobacco mosaic virus [7]
  inhibition at 500 µg/mL: 49.7%
Tobacco mosaic virus [8]
  inhibition at 100 µg/mL: 28.5%

## CCOc1ccc2c3c(c4cc(OC)c(OC)cc4c2c1)C[C@@H]1CCCN1C3
Tobacco mosaic virus [1]
  inhibition at 500 µg/mL: 56.2%
Tobacco mosaic virus [2]
  inhibition at 100 µg/mL: 24.3%
Tobacco mosaic virus [3]
  inhibition at 500 µg/mL: 53.2%
Tobacco mosaic virus [4]
  inhibition at 500 µg/mL: 48%
Tobacco mosaic virus [5]
  inhibition at 100 µg/mL: 25.6%
Tobacco mosaic virus [6]
  inhibition at 100 µg/mL: 28.5%
Tobacco mosaic virus [7]
  inhibition at 500 µg/mL: 51.1%
Tobacco mosaic virus [8]
  inhibition at 100 µg/mL: 23%

## C#CCOc1ccc2c3c(c4cc(OC)c(OC)cc4c2c1)C[C@H]1CCCN1C3
Tobacco mosaic virus [1]
  inhibition at 500 µg/mL: 61.2%
Tobacco mosaic virus [2]
  inhibition at 100 µg/mL: 36.1%
Tobacco mosaic virus [3]
  inhibition at 500 µg/mL: 52.8%
Tobacco mosaic virus [4]
  inhibition at 500 µg/mL: 58.6%
Tobacco mosaic virus [5]
  inhibition at 100 µg/mL: 43.7%
Tobacco mosaic virus [6]
  inhibition at 100 µg/mL: 39.7%
Tobacco mosaic virus [7]
  inhibition at 500 µg/mL: 59.3%
Tobacco mosaic virus [8]
  inhibition at 100 µg/mL: 38.9%

## C#CCOc1ccc2c3c(c4cc(OC)c(OC)cc4c2c1)C[C@@H]1CCCN1C3
Tobacco mosaic virus [1]
  inhibition at 500 µg/mL: 75%
Tobacco mosaic virus [2]
  inhibition at 100 µg/mL: 45.5%
Tobacco mosaic virus [3]
  inhibition at 500 µg/mL: 70%
Tobacco mosaic virus [4]
  inhibition at 500 µg/mL: 71.6%
Tobacco mosaic virus [5]
  inhibition at 100 µg/mL: 48.6%
Tobacco mosaic virus [6]
  inhibition at 100 µg/mL: 40.9%
Tobacco mosaic virus [7]
  inhibition at 500 µg/mL: 74.9%
Tobacco mosaic virus [8]
  inhibition at 100 µg/mL: 42.4%

## COc1cc2c3c(c4ccc(OCC#N)cc4c2cc1OC)CN1CCC[C@@H]1C3
Tobacco mosaic virus [1]
  inhibition at 500 µg/mL: 79.3%
Tobacco mosaic virus [2]
  inhibition at 100 µg/mL: 44.1%
Tobacco mosaic virus [3]
  inhibition at 500 µg/mL: 72.3%
Tobacco mosaic virus [4]
  inhibition at 500 µg/mL: 74.5%
Tobacco mosaic virus [5]
  inhibition at 100 µg/mL: 40%
Tobacco mosaic virus [6]
  inhibition at 100 µg/mL: 42.3%
Tobacco mosaic virus [7]
  inhibition at 500 µg/mL: 75.1%
Tobacco mosaic virus [8]
  inhibition at 100 µg/mL: 38.7%

## COc1cc2c3c(c4ccc(OCC#N)cc4c2cc1OC)CN1CCC[C@H]1C3
Tobacco mosaic virus [1]
  inhibition at 500 µg/mL: 60%
Tobacco mosaic virus [2]
  inhibition at 100 µg/mL: 30.4%
Tobacco mosaic virus [3]
  inhibition at 500 µg/mL: 58.2%
Tobacco mosaic virus [4]
  inhibition at 500 µg/mL: 54.3%
Tobacco mosaic virus [5]
  inhibition at 100 µg/mL: 31.5%
Tobacco mosaic virus [6]
  inhibition at 100 µg/mL: 26.3%
Tobacco mosaic virus [7]
  inhibition at 500 µg/mL: 57.8%
Tobacco mosaic virus [8]
  inhibition at 100 µg/mL: 27.9%

## COc1cc2c3c(c4ccc(O)cc4c2cc1OC)CN1CCC[C@@H]1C3
Tobacco mosaic virus [1]
  inhibition at 500 µg/mL: 70.5%
Tobacco mosaic virus [2]
  inhibition at 100 µg/mL: 42%
Tobacco mosaic virus [3]
  inhibition at 500 µg/mL: 65.3%
Tobacco mosaic virus [4]
  inhibition at 500 µg/mL: 60.4%
Tobacco mosaic virus [5]
  inhibition at 100 µg/mL: 40%
Tobacco mosaic virus [6]
  inhibition at 100 µg/mL: 35.4%
Tobacco mosaic virus [7]
  inhibition at 500 µg/mL: 72.4%
Tobacco mosaic virus [8]
  inhibition at 100 µg/mL: 33.5%

## COc1ccc2c3c(c4cc(OC)c(OC)cc4c2c1)C[C@H]1CCCN1C3 [(-)-ANTOFINE]
Tobacco mosaic virus [1]
  inhibition at 500 µg/mL: 65.8%
Tobacco mosaic virus [2]
  inhibition at 100 µg/mL: 33.4%
Tobacco mosaic virus [3]
  inhibition at 500 µg/mL: 58%
Tobacco mosaic virus [4]
  inhibition at 500 µg/mL: 55.7%
Tobacco mosaic virus [5]
  inhibition at 100 µg/mL: 30.4%
Tobacco mosaic virus [6]
  inhibition at 100 µg/mL: 32.3%
Tobacco mosaic virus [7]
  inhibition at 500 µg/mL: 62.5%
Tobacco mosaic virus [8]
  inhibition at 100 µg/mL: 29.4%

## COc1ccc2c3c(c4cc(OC)c(OC)cc4c2c1)C[C@@H]1CCCN1C3 [HYPOESTESTATIN 1]
Tobacco mosaic virus [1]
  inhibition at 500 µg/mL: 60.2%
Tobacco mosaic virus [2]
  inhibition at 100 µg/mL: 28.4%
Tobacco mosaic virus [3]
  inhibition at 500 µg/mL: 55.5%
Tobacco mosaic virus [4]
  inhibition at 500 µg/mL: 51.1%
Tobacco mosaic virus [5]
  inhibition at 100 µg/mL: 30.5%
Tobacco mosaic virus [6]
  inhibition at 100 µg/mL: 37.2%
Tobacco mosaic virus [7]
  inhibition at 500 µg/mL: 56.4%
Tobacco mosaic virus [8]
  inhibition at 100 µg/mL: 26.7%

## CNCC(=O)N[C@@H](CO)C(=O)N[C@H]1[C@H](O)[C@@H](O)[C@H](n2ccc(N)nc2=O)O[C@@H]1C(N)=O [NINGNANMYCIN]
Tobacco mosaic virus [1]
  inhibition at 500 µg/mL: 69.3%
Tobacco mosaic virus [2]
  inhibition at 100 µg/mL: 23.1%
Tobacco mosaic virus [3]
  inhibition at 500 µg/mL: 54.2%
Tobacco mosaic virus [4]
  inhibition at 500 µg/mL: 57.9%
Tobacco mosaic virus [5]
  inhibition at 100 µg/mL: 26.8%
Tobacco mosaic virus [6]
  inhibition at 100 µg/mL: 38.4%
Tobacco mosaic virus [7]
  inhibition at 500 µg/mL: 58.7%
Tobacco mosaic virus [8]
  inhibition at 100 µg/mL: 25%
